Holding throughout (format): functional
A short description of experiment [1]: Ratio of ED50 (aerobic) to ED50 (hypoxic). The essentials: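 Concentration giving 50% kill of EMT6 cells under aeration (95% air/5% CO2) divided by that under chronic hypoxia (95% N2/5% CO2, 4 h pre-gassing). Both from 1 h drug exposure at 37 °C with colony-formation read-out after 8-10 days.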
Experiment [2] relates to EMT6. In words: Drug concentration required to achieve 50% kill of EMT6 cells under oxygenated conditions. The conditions noted are these: Mus musculus, read-out: ED50 (the source's name). The essentials: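 EMT6 monolayers in Waymouth's medium + 15% fetal calf serum, held in 95% air/5% CO2 in parallel with the hypoxic flasks. Drug in acetone, 0.01-500 μM, 1 h at 37 °C. Cells then trypsinised and replated in replicate dishes; surviving fraction by colony formation after 8-10 days. Concentration for 50% kill read from survival curves; at least three experiments per drug.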

Experiment [3] has as its system EMT6. The experiment in a line: Drug concentration required to achieve 50% kill of EMT6 cells under hypoxic conditions. The conditions noted are these: Mus musculus, read-out: ED50 (the source's name). In a few lines:
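Mouse EMT6 tumour monolayers in Waymouth's medium + 15% fetal calf serum. Hypoxia: flasks stoppered and gassed 95% N2/5% CO2 for 4 h at 37 °C, then drug added in acetone without breaking hypoxia. 1 h exposure, 0.01-500 μM. Cells washed, trypsinised, plated in replicate dishes under air; colonies scored after 8-10 days. ED50 from survival curves; ≥3 experiments.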

Converted amounts (≈) assume the structure as drawn.

On to `O=C(NCCCl)OCc1ccc([N+](=O)[O-])cc1`, for which, in experiment [1], the Ratio was found to be 3.1. Also, the values for the EC50 in experiment [2] and in experiment [3] were 31 µg/mL (≈ 120 µM) and 10 µg/mL (≈ 38.7 µM), respectively.

For `O=[N+]([O-])c1ccccc1CO`, in experiment [1], the Ratio came to 2. The EC50 in experiment [2] came out at 3 µg/mL (≈ 19.6 µM); in experiment [3], 1.5 µg/mL (≈ 9.8 µM).

Consider `O=[N+]([O-])c1ccc(CO)cc1` [PARANITROBENZYL ALCOHOL], for which the Ratio in experiment [1] amounted to 3.3. Further, the EC50 in experiment [2] is 2.6 µg/mL (≈ 17 µM); in experiment [3], 0.77 µg/mL (≈ 5.03 µM).

`O=[N+]([O-])c1ccccc1CCl`: the Ratio in experiment [1] was 12. Also, the EC50 stood at 1.2 µg/mL (≈ 6.99 µM) in experiment [2] and 0.1 µg/mL (≈ 0.583 µM) in experiment [3].

For `O=[N+]([O-])c1ccccc1CBr`, the Ratio in experiment [1] amounted to 25. The figures for the EC50 in experiment [2] and in experiment [3] were 1.5 µg/mL (≈ 6.94 µM) and 0.06 µg/mL (≈ 0.278 µM), respectively.

Take `O=[N+]([O-])c1ccc(CBr)cc1`: the Ratio in experiment [1] turned out to be 1.7. Also, the EC50 in experiment [2] was 0.1 µg/mL (≈ 0.463 µM); in experiment [3], 0.06 µg/mL (≈ 0.278 µM).

Take `O=C(Nc1ccccc1)OCc1ccc([N+](=O)[O-])cc1`: the Ratio in experiment [1] turned out to be 2.7. Moreover, the EC50 in experiment [2] turned out to be 0.22 µg/mL (≈ 0.808 µM); in experiment [3] it was 0.08 µg/mL (≈ 0.294 µM).

On to `O=[N+]([O-])c1ccc(CCl)cc1`, for which the Ratio in experiment [1] was 2. For the same compound, the EC50 in experiment [2] turned out to be 0.14 µg/mL (≈ 0.816 µM); in experiment [3] it was 0.07 µg/mL (≈ 0.408 µM).

Regarding `CNC(=O)OCc1ccc([N+](=O)[O-])cc1`, in experiment [1], the Ratio stood at 21. The EC50 stood at 0.63 µg/mL (≈ 3 µM) in experiment [2] and 0.03 µg/mL (≈ 0.143 µM) in experiment [3].

Take `O=C(Nc1ccccc1)OCc1ccccc1[N+](=O)[O-]`: the Ratio in experiment [1] came out at 31. Also, the EC50 in experiment [2] was found to be 6.8 µg/mL (≈ 25 µM); in experiment [3], 0.22 µg/mL (≈ 0.808 µM).

Consider `O=C(NCCCl)OCc1ccccc1[N+](=O)[O-]`, for which the Ratio in experiment [1] amounted to 80. The EC50 in experiment [2] came out at 52 µg/mL (≈ 201 µM); in experiment [3] it was 0.65 µg/mL (≈ 2.51 µM).

For `CNC(=O)OCc1ccccc1[N+](=O)[O-]`, the Ratio in experiment [1] amounted to 595. The figures for the EC50 in experiment [2] and in experiment [3] were 3.57 µg/mL (≈ 17 µM) and 0.006 µg/mL (≈ 0.0285 µM), respectively.

The record behind these values is ChEMBL document CHEMBL1121500, “Nitrobenzyl halides and carbamates as prototype bioreductive alkylating agents” (1980).
